{"source": "paper PMC5049450", "about": "(Journal of Clinical Pharmacology, 2015)", "key": {"[1]": {"type": "in vivo, human", "set-up": "AUC∞, unbound buparlisib GMR (90%CI) / Cmax, total buparlisib GMR (90%CI) / Cmax, unbound buparlisib GMR (90%CI): unit not given beside the values", "details": "for increase in Cmax compared with normal hepatic function / increase in buparlisib exposure (AUC∞) compared with normal hepatic function: total buparlisib", "in_short": "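After a single oral dose following an overnight fast, K3EDTA blood was drawn predose and at 0.5–336 h. Samples were centrifuged at 1500 g for 10 min at 3–5 °C and plasma stored at –70 °C. Plasma levels were measured by validated LC-MS/MS after solid-phase extraction with a stable-labelled internal standard. Parameters were derived by noncompartmental analysis and compared by ANOVA of log-transformed values, with hepatic function as the fixed effect.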"}, "Safety assessment": {"assay": "Safety assessment", "type": "in vivo, human", "in_short": "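Noncancer Child–Pugh mild, moderate or severe hepatic impairment subjects (6 per group) and 13 healthy controls received one oral test-compound dose after an overnight fast. Safety was monitored throughout through adverse events, clinical laboratory tests, ECGs and physical examinations. Adverse events were graded by NCI-CTCAE v4.03 and relationship to drug was recorded. Safety follow-up was on day 31.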"}, "CYP3A": {"system": "CYP3A", "details": "phase‐1 oxidative metabolism; cited from earlier work"}, "[2]": {"details": "healthy volunteers, cited from earlier work"}, "[3]": {"details": "rats; cited from earlier work"}, "plasma protein": {"system": "plasma protein", "details": "across species; independent of drug concentration; cited from earlier work"}, "[4]": {"details": "patients with advanced solid tumors, cited from earlier work"}, "[5]": {"details": "cited from earlier work"}, "[6]": {"details": "increased solubility at low pH; cited from earlier work"}, "[7]": {"details": "cited from earlier work", "remark": "listed apart in the source"}, "[8]": {"details": "linear regression, severe hepatic impairment relative to control group (1.6 vs 1.0), not statistically significant"}, "[9]": {"details": "linear regression, severe hepatic impairment relative to control group (29.7 g/L vs 45.2 g/L), not statistically significant"}, "[10]": {"details": "mild hepatic impairment versus normal hepatic function group, 30 mg"}, "[11]": {"details": "moderate hepatic impairment versus normal hepatic function group, 30 mg"}, "[12]": {"details": "moderate‐hepatic‐function group"}, "[13]": {"details": "coadministration with ritonavir"}}, "note": "Like-named read-outs stand apart in the source and are kept apart here.", "data": [{"smiles": "Nc1cc(C(F)(F)F)c(-c2cc(N3CCOCC3)nc(N3CCOCC3)n2)cn1", "note": "[buparlisib]", "values": [{"measurement": "AUC(0-inf)", "setting": "[1]; human, plasma, po, 30 mg, AUC∞, geometric mean (CV%), single oral 30 mg, fasted, normal hepatic function (n = 13)", "result": 6010, "unit": "ng·h/mL"}, {"measurement": "Cmax", "setting": "[1]; human, plasma, po, 30 mg, Cmax, geometric mean (CV%), single oral 30 mg, fasted, normal hepatic function (n = 13)", "result": 221, "unit": "ng/mL"}, {"measurement": "half-life", "setting": "[1]; human, plasma, po, 30 mg, T1/2, geometric mean (CV%), single oral 30 mg, fasted, normal hepatic function (n = 13)", "result": 2.21, "unit": "days"}, {"measurement": "Tmax", "setting": "[1]; human, plasma, po, 30 mg, Tmax, median (range), single oral 30 mg, fasted, normal hepatic function (n = 13)", "result": 1, "unit": "h"}, {"measurement": "Vd/F", "setting": "[1]; human, plasma, po, 30 mg, Vz/F, geometric mean (CV%), single oral 30 mg, fasted, normal hepatic function (n = 13)", "result": 381, "unit": "L"}, {"measurement": "increase in AUC∞ associated with higher (52%) INR", "setting": "[1]; [8]", "result": 15, "unit": "%"}, {"measurement": "increase in Cmax associated with higher (52%) INR", "setting": "[1]; [8]", "result": 11, "unit": "%"}, {"measurement": "increase in AUC∞ associated with lower (34%) baseline albumin level", "setting": "[1]; [9]", "result": 26, "unit": "%"}, {"measurement": "increase in Cmax associated with lower (34%) baseline albumin level", "setting": "[1]; [9]", "result": 15, "unit": "%"}, {"measurement": "AUC∞, unbound buparlisib GMR (90%CI)", "setting": "[1]; [10]", "result": "1.17 (0.84, 1.64)"}, {"measurement": "Cmax, total buparlisib GMR (90%CI)", "setting": "[1]; [10]", "result": "1.26 (1.00, 1.58)"}, {"measurement": "Cmax, unbound buparlisib GMR (90%CI)", "setting": "[1]; [10]", "result": "1.28 (0.99, 1.64)"}, {"measurement": "increase in Cmax compared with normal hepatic function", "setting": "[1]; mild hepatic impairment", "result": 26, "unit": "%"}, {"measurement": "increase in buparlisib exposure (AUC∞) compared with normal hepatic function", "setting": "[1]; mild hepatic impairment", "result": 16, "unit": "%"}, {"measurement": "AUC∞, unbound buparlisib GMR (90%CI)", "setting": "[1]; [11]", "result": "1.18 (0.84, 1.65)"}, {"measurement": "Cmax, total buparlisib GMR (90%CI)", "setting": "[1]; [11]", "result": "1.08 (0.87, 1.36)"}, {"measurement": "Cmax, unbound buparlisib GMR (90%CI)", "setting": "[1]; [11]", "result": "1.12 (0.87, 1.44)"}, {"measurement": "increase in Cmax compared with normal hepatic function", "setting": "[1]; moderate hepatic impairment", "result": 8, "unit": "%"}, {"measurement": "increase in buparlisib exposure (AUC∞) compared with normal hepatic function", "setting": "[1]; moderate hepatic impairment", "result": 14, "unit": "%"}, {"measurement": "Cmax, total buparlisib GMR (90%CI)", "setting": "[1]; severe hepatic impairment versus normal hepatic function group, 30 mg", "result": "1.45 (1.15, 1.81)"}, {"measurement": "increase in Cmax compared with normal hepatic function", "setting": "[1]; severe hepatic impairment", "result": 45, "unit": "%"}, {"measurement": "increase in buparlisib exposure (AUC∞) compared with normal hepatic function", "setting": "[1]; severe hepatic impairment", "result": 20, "unit": "%"}, {"measurement": "CL/F, geometric mean (CV%)", "setting": "[1]; single oral 30 mg, fasted, mild hepatic impairment, Child–Pugh A (n = 6)", "result": "4.3 (46) L/h"}, {"measurement": "CL/F, geometric mean (CV%)", "setting": "[1]; single oral 30 mg, fasted, moderate hepatic impairment, Child–Pugh B (n = 6)", "result": "4.4 (62) L/h"}, {"measurement": "CL/F, geometric mean (CV%)", "setting": "[1]; single oral 30 mg, fasted, normal hepatic function (n = 13)", "result": "5.0 (37) L/h"}, {"measurement": "CL/F, geometric mean (CV%)", "setting": "[1]; single oral 30 mg, fasted, severe hepatic impairment, Child–Pugh C (n = 6)", "result": "4.2 (41) L/h"}, {"measurement": "secondary absorption peak, time postdose", "setting": "[1]; single oral 30 mg, subjects with or without hepatic impairment", "result": "approximately 24 hours"}, {"measurement": "subjects with QTcF >450 milliseconds", "setting": "Safety assessment; all subjects", "result": "Eight subjects"}, {"measurement": "subjects with QTcF increase of >30 milliseconds from baseline", "setting": "Safety assessment; all subjects", "result": "Six subjects"}, {"measurement": "subjects with QTcF increase of >30 milliseconds from baseline", "setting": "Safety assessment; mild‐hepatic‐function group", "result": 2}, {"measurement": "subjects reporting treatment‐related AEs", "setting": "Safety assessment; moderate hepatic impairment, grade‐1 prolonged QTcF, grade‐1 hypertension", "result": 2, "unit": "subjects"}, {"measurement": "subjects with QTcF >450 milliseconds", "setting": "Safety assessment; [12]", "result": 4}, {"measurement": "subjects with QTcF increase of >30 milliseconds from baseline", "setting": "Safety assessment; [12]", "result": 2}, {"measurement": "subjects reporting treatment‐related AEs", "setting": "Safety assessment; normal hepatic function, grade‐1 dizziness, grade‐1 dermatitis acneiform", "result": 2, "unit": "subjects"}, {"measurement": "subjects with QTcF increase of >30 milliseconds from baseline", "setting": "Safety assessment; normal‐hepatic‐function group", "result": 2}, {"measurement": "subjects reporting treatment‐related AEs", "setting": "Safety assessment; severe hepatic impairment, grade‐2 thrombocytopenia", "result": 1, "unit": "subject"}, {"measurement": "subjects with QTcF >450 milliseconds", "setting": "Safety assessment; severe‐hepatic‐function group", "result": 4}, {"measurement": "deaths during the study", "setting": "Safety assessment; single oral 30 mg, all subjects (N = 31)", "result": "no deaths"}, {"measurement": "tolerability", "setting": "Safety assessment; single oral 30‐mg dose, subjects with and without hepatic impairment", "result": "well tolerated"}, {"measurement": "estimated fraction metabolized by CYP3A", "setting": "CYP3A", "result": "> 0.9"}, {"measurement": "apparent clearance", "setting": "[2]; buparlisib with ritonavir", "result": 3.27, "unit": "L/h"}, {"measurement": "elimination half‐life (T1/2)", "setting": "[2]; buparlisib with ritonavir", "result": 71.6, "unit": "h"}, {"measurement": "apparent clearance", "setting": "[2]; buparlisib without ritonavir", "result": 5.37, "unit": "L/h"}, {"measurement": "elimination half‐life (T1/2)", "setting": "[2]; buparlisib without ritonavir", "result": 53.3, "unit": "h"}, {"measurement": "increase in Cmax geometric mean ratio", "setting": "[2]; [13]", "result": 19, "unit": "%"}, {"measurement": "increase in buparlisib exposure (AUC∞)", "setting": "[2]; [13]", "result": 73, "unit": "%"}, {"measurement": "dose eliminated renally", "setting": "[3]", "result": "20–30%"}, {"measurement": "plasma protein binding", "setting": "plasma protein", "result": "79–85%"}, {"measurement": "increases in Cmax and AUC0–24 with dose", "setting": "[4]; following multiple doses", "result": "approximately dose‐proportional"}, {"measurement": "time of maximum plasma concentrations postdose", "setting": "[4]", "result": "1 to 4", "unit": "h"}, {"measurement": "permeability", "setting": "[5]", "result": "highly permeable"}, {"measurement": "solubility", "setting": "[6]", "result": "soluble"}, {"measurement": "maximum tolerated dose", "setting": "[7]", "result": 100, "unit": "mg/day"}]}]}
